From ChEMBL document CHEMBL1144619, “The synthesis and biological evaluation of novel series of nitrile-containing fluoroquinolones as antibacterial agents” (Bioorg Med Chem Lett, 2007)
pKi: −log10 of the molar value. Converted amounts (≈) assume the structure as drawn.

Assays:
[1] = test system: Moraxella catarrhalis; test: Antibacterial activity against Moraxella catarrhalis BC-3531; assay type: functional
[2] = test system: Streptococcus pneumoniae; test: Antibacterial activity against fluoroquinolone resistance Streptococcus pneumoniae SP3765; assay type: functional
[3] = test system: Haemophilus influenzae; test: Antibacterial activity against Haemophilus influenzae HI3542; assay type: functional; conditions: HI-3542
[4] = test system: Staphylococcus aureus; test: Antibacterial activity against Staphylococcus aureus SA2552; assay type: functional
[5] = test system: Streptococcus pneumoniae; test: Antibacterial activity against Streptococcus pneumoniae SV1; assay type: functional
[6] = test system: Staphylococcus aureus; test: Antibacterial activity against Staphylococcus aureus UC76; assay type: functional
[7] = target: Voltage-gated inwardly rectifying potassium channel KCNH2 (Homo sapiens, UniProt Q12809); test: Displacement of [3H]dofetilide from human ERG by fliter binding assay
Chain of Voltage-gated inwardly rectifying potassium channel KCNH2 (Q12809 whole entry): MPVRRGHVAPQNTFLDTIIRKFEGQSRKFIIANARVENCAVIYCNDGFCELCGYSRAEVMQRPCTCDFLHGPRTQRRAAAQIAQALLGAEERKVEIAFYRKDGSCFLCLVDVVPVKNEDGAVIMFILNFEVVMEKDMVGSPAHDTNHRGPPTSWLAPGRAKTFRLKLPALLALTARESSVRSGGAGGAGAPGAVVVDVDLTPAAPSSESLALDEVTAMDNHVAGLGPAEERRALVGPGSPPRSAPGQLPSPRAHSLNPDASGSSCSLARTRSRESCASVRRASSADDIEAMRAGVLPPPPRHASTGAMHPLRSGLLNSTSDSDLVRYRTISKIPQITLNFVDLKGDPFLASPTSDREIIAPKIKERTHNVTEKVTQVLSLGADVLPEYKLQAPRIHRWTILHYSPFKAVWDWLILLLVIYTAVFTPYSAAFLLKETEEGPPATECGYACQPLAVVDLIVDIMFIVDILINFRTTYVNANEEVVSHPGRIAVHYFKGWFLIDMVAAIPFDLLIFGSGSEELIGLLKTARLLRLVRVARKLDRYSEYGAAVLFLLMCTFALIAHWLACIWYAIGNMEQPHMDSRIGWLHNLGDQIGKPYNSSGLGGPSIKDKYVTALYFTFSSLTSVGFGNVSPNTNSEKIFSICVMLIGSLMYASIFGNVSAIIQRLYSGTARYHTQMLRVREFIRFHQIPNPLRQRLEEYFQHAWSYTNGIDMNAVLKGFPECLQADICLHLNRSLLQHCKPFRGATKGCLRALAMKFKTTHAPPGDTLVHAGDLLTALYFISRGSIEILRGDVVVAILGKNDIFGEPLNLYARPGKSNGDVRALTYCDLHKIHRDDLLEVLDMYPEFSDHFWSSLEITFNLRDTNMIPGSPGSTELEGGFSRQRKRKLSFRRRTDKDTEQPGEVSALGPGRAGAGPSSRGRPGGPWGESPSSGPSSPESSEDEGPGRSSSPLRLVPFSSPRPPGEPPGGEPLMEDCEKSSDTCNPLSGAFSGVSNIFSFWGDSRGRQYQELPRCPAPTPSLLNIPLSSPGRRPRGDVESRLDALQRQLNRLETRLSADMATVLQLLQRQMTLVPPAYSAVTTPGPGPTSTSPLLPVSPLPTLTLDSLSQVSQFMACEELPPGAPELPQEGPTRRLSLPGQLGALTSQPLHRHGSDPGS

[8] = Volume of distribution in rat at 1 mg/kg, iv; assay type: ADME, organism-based; set-up: dose 1 mg/kg, route intravenous; conditions: in vivo, read-out: Vdss
[9] = Clearance in rat at 1 mg/kg, iv; assay type: ADME, organism-based; set-up: dose 1 mg/kg, route intravenous; conditions: in vivo
[10] = test system: Rattus norvegicus; test: AUC in rat at 1 mg/kg, iv; assay type: ADME, organism-based, Plasma; set-up: dose 1 mg/kg, route intravenous; conditions: in vivo
[11] = Half life in rat at 1 mg/kg, iv; assay type: ADME, organism-based; set-up: dose 1 mg/kg, route intravenous; conditions: in vivo
[12] = Cmax in rat at 5 mg/kg, po; assay type: ADME, organism-based; set-up: dose 5 mg/kg, route oral; conditions: in vivo
[13] = Bioavailability in rat at 5 mg/kg, po; assay type: ADME, organism-based; conditions: in vivo
[14] = target: hERG (KCNH2) (Homo sapiens, UniProt Q12809); test: Displacement of [3H]dofetilide from human ERG at 300 uM; conditions: probe [3H]dofetilide
Chain of hERG (KCNH2) (Q12809 whole entry): as above
Outline: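 Radioligand filter-binding assay measuring displacement of [3H]-dofetilide from the hERG channel, run as in a patent protocol.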

SMILES | MIC [1] | MIC [2] | MIC [3] | MIC [4] | MIC [5] | MIC [6] | pKi [7] | Vd [8] | clearance [9] | AUC [10] | half-life [11] | Cmax [12] | bioavailability [13] | inhibition at 300 µM [14]
COc1c(N2CC[C@@H](CN)C2)ccc2c(=O)c(C(=O)O)cn(C3CC3)c12 | 0.5 µg/mL (≈ 1.4 µM) | 4 µg/mL (≈ 11.2 µM) | 0.06 µg/mL (≈ 0.168 µM) | 0.25 µg/mL (≈ 0.699 µM) | 0.125 µg/mL (≈ 0.35 µM) | 0.03 µg/mL (≈ 0.0839 µM) | 4.19 |  |  |  |  |  |  | 
COc1c(N2CC[C@@H]([C@H](C)NCCC#N)C2)ccc2c(=O)c(C(=O)O)cn(C3CC3)c12 | 1 µg/mL (≈ 2.36 µM) | 2 µg/mL (≈ 4.71 µM) | 0.5 µg/mL (≈ 1.18 µM) | 0.125 µg/mL (≈ 0.294 µM) | 0.25 µg/mL (≈ 0.589 µM) | 0.03 µg/mL (≈ 0.0707 µM) |  |  |  |  |  |  |  | 
COc1c(N2CC[C@@H]([C@H](C)N)C2)c(F)cc2c(=O)c(C(=O)O)cn(C3CC3)c12 | 0.015 µg/mL (≈ 0.0385 µM) | 0.03 µg/mL (≈ 0.077 µM) | 0.004 µg/mL (≈ 0.0103 µM) | 0.008 µg/mL (≈ 0.0205 µM) | 0.004 µg/mL (≈ 0.0103 µM) | 0.002 µg/mL (≈ 0.00514 µM) |  |  |  |  |  |  |  | 
CN[C@@H](CC#N)[C@@H]1CCN(c2c(F)cc3c(=O)c(C(=O)O)cn(C4CC4)c3c2OC)C1 | 0.06 µg/mL (≈ 0.14 µM) | 0.5 µg/mL (≈ 1.17 µM) | 0.03 µg/mL (≈ 0.07 µM) | 0.06 µg/mL (≈ 0.14 µM) | 0.06 µg/mL (≈ 0.14 µM) | 0.008 µg/mL (≈ 0.0187 µM) | < 3.82 | 1.8 L/kg | 19 mL/min/kg | 4.4 ug/hr.ml | 2.4 h | 1400 ng/mL | 53% | 9%
CC1COc2c(N3CC[C@@H]([C@H](C)N)C3)c(F)cc3c(=O)c(C(=O)O)cn1c23 (stereo partly drawn) | 0.06 µg/mL (≈ 0.16 µM) | 0.25 µg/mL (≈ 0.666 µM) | 0.008 µg/mL (≈ 0.0213 µM) | 0.125 µg/mL (≈ 0.333 µM) | 0.03 µg/mL (≈ 0.0799 µM) | 0.015 µg/mL (≈ 0.04 µM) | < 4.00 |  |  |  |  |  |  | 35%
COc1c(N2CC[C@@H](CNCCC#N)C2)c(F)cc2c(=O)c(C(=O)O)cn(C3CC3)c12 | 0.5 µg/mL (≈ 1.17 µM) | 2 µg/mL (≈ 4.67 µM) | 0.125 µg/mL (≈ 0.292 µM) | 0.06 µg/mL (≈ 0.14 µM) | 0.125 µg/mL (≈ 0.292 µM) | 0.03 µg/mL (≈ 0.07 µM) | 3.97 |  |  |  |  |  |  | 
COc1c(N2CC[C@@H](CN)C2)c(F)cc2c(=O)c(C(=O)O)cn(C3CC3)c12 | 0.125 µg/mL (≈ 0.333 µM) | 1 µg/mL (≈ 2.66 µM) | 0.015 µg/mL (≈ 0.04 µM) | 0.06 µg/mL (≈ 0.16 µM) | 0.06 µg/mL (≈ 0.16 µM) | 0.015 µg/mL (≈ 0.04 µM) | 4.62 |  |  |  |  |  |  | 
CC1COc2c(N3CC[C@@H]([C@@H](N)CC#N)C3)c(F)cc3c(=O)c(C(=O)O)cn1c23 (stereo partly drawn) | 0.125 µg/mL (≈ 0.312 µM) | 0.125 µg/mL (≈ 0.312 µM) | 0.008 µg/mL (≈ 0.02 µM) | 0.06 µg/mL (≈ 0.15 µM) | 0.015 µg/mL (≈ 0.0375 µM) | 0.008 µg/mL (≈ 0.02 µM) | < 3.82 |  |  |  |  |  |  | 22%
O=C(O)c1cn(C2CC2)c2cc(N3CCNCC3)c(F)cc2c1=O [CIPROFLOXACIN] | 0.03 µg/mL (≈ 0.0905 µM) | 16 µg/mL (≈ 48.3 µM) | 0.008 µg/mL (≈ 0.0241 µM) | 1 µg/mL (≈ 3.02 µM) |  |  |  |  |  |  |  |  |  | 
CN[C@@H](C)[C@@H]1CCN(c2c(F)cc3c(=O)c(C(=O)O)cn(C4CC4)c3c2OC)C1 [PREMAFLOXACIN] | 0.06 µg/mL (≈ 0.149 µM) | 0.125 µg/mL (≈ 0.31 µM) | 0.015 µg/mL (≈ 0.0372 µM) | 0.06 µg/mL (≈ 0.149 µM) | 0.008 µg/mL (≈ 0.0198 µM) | 0.015 µg/mL (≈ 0.0372 µM) | < 3.82 |  |  |  |  |  |  | 40%
CCC1(CN)CN(c2c(F)cc3c(=O)c(C(=O)O)cn(C4CC4)c3c2C)C1 | 0.125 µg/mL (≈ 0.335 µM) | 1 µg/mL (≈ 2.68 µM) | 0.015 µg/mL (≈ 0.0402 µM) | 0.03 µg/mL (≈ 0.0803 µM) | 0.06 µg/mL (≈ 0.161 µM) | 0.015 µg/mL (≈ 0.0402 µM) | 4.35 |  |  |  |  |  |  | 
Cc1c(N2CC[C@@H]([C@H](C)N)C2)c(F)cc2c(=O)c(C(=O)O)cn(C3CC3)c12 | 0.015 µg/mL (≈ 0.0402 µM) | 0.03 µg/mL (≈ 0.0803 µM) | 0.004 µg/mL (≈ 0.0107 µM) | 0.03 µg/mL (≈ 0.0803 µM) | 0.002 µg/mL (≈ 0.00536 µM) | 0.002 µg/mL (≈ 0.00536 µM) |  |  |  |  |  |  |  | 
